Test results published in ChEMBL document CHEMBL3865784 (Eur J Med Chem, 2016).
pIC50: −log10 of the molar value.

How the values were obtained:
HCT-116 [1] = experiment: Selectivity index, ratio of IC50 for NQO1-deficient chinese hamster V79 cells to IC50 for human HCT116 cells expressing NQO1
Outline: (§1)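 Selectivity index is IC50 in the normal cells divided by IC50 in the cancer line. All IC50s come from 72 h MTT assays. Normal cells: V79 and L929 in DMEM, PBMC in RPMI with phytohaemagglutinin. Cancer lines in RPMI with 10% FBS, seeded at 0.1 × 10^6 (HL-60) or 0.7 × 10^5 cells/well (solid tumors). Absorbance 550 nm; nonlinear regression.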

[2] = Cytotoxicity against human HCT116 cells expressing NQO1 assessed as reduction in cell viability after 72 hrs by MTT assay; format: functional, cell-based; details: HCT-116, 72 h
Outline: (§2)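 Cancer lines from NCI, grown in RPMI 1640 with 10% FBS, 2 mM L-glutamine, penicillin/streptomycin, 37 °C, 5% CO2; seeded 0.1 × 10^6 cells/well (HL-60) or 0.7 × 10^5 cells/well (solid tumours). Compounds in DMSO, final 0.1% v/v; DMSO vehicle as negative control.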

[3] = Cytotoxicity against human SF295 cells overexpressing NQO1 assessed as reduction in cell viability after 72 hrs by MTT assay; format: functional, cell-based; details: SF-295, 72 h
[4] = Cytotoxicity against human PC3 cells overexpressing NQO1 assessed as reduction in cell viability after 72 hrs by MTT assay; format: functional, cell-based; details: PC-3, 72 h
L929 [5] = experiment: Selectivity index, ratio of IC50 for NQO1-deficient mouse L929 cells to IC50 for human MDA-MB-435 cells overexpressing NQO1
Outline: (§3)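 Selectivity index is IC50 in the normal cells divided by IC50 in the cancer line. Normal cells: V79 and L929 in DMEM, PBMC in RPMI with phytohaemagglutinin. Cancer lines in RPMI with 10% FBS, seeded at 0.1 × 10^6 (HL-60) or 0.7 × 10^5 cells/well (solid tumors). Absorbance 550 nm; nonlinear regression.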

[6] = Cytotoxicity against NQO1-deficient human PBMC assessed as reduction in cell viability after 72 hrs by MTT assay; format: toxicity, cell-based; details: pbmc
HL-60 [7] = experiment: Selectivity index, ratio of IC50 for NQO1-deficient human PBMC to IC50 for NQO1-deficient human HL60 cells; outline: as §3
[8] = Cytotoxicity against NQO1-deficient human HL60 cells assessed as reduction in cell viability after 72 hrs by MTT assay; format: functional, cell-based; details: HL-60, 72 h; outline: as §2
[9] = Cytotoxicity against NQO1-deficient chinese hamster V79 cells assessed as reduction in cell viability after 72 hrs by MTT assay; format: toxicity, cell-based, Cricetulus griseus; details: v79
SF-295 [10] = experiment: Selectivity index, ratio of IC50 for NQO1-deficient chinese hamster V79 cells to IC50 for human SF295 cells overexpressing NQO1; outline: as §3
Mus musculus = species: Mus musculus; experiment: Cytotoxicity against NQO1-deficient mouse L929 cells assessed as reduction in cell viability after 72 hrs by MTT assay; format: toxicity, cell-based; details: l929
L929 [11] = experiment: Selectivity index, ratio of IC50 for NQO1-deficient mouse L929 cells to IC50 for NQO1-deficient human HL60 cells; format: functional; outline: as §3
[12] = Selectivity index, ratio of IC50 for NQO1-deficient human PBMC to IC50 for human MDA-MB-435 cells overexpressing NQO1; outline: as §3
[13] = Cytotoxicity against human MDA-MB-435 cells overexpressing NQO1 assessed as reduction in cell viability after 72 hrs by MTT assay; format: functional, cell-based; details: MDA-MB-435, 72 h; outline: as §2
HCT-116 [14] = experiment: Selectivity index, ratio of IC50 for NQO1-deficient mouse L929 cells to IC50 for human HCT116 cells expressing NQO1; outline: as §1
V79 [15] = experiment: Selectivity index, ratio of IC50 for NQO1-deficient chinese hamster V79 cells to IC50 for human MDA-MB-435 cells overexpressing NQO1; outline: as §3
L929 [16] = experiment: Selectivity index, ratio of IC50 for NQO1-deficient mouse L929 cells to IC50 for human SF295 cells overexpressing NQO1; outline: as §3
HL-60 [17] = experiment: Selectivity index, ratio of IC50 for NQO1-deficient chinese hamster V79 cells to IC50 for NQO1-deficient human HL60 cells; format: functional; outline: as §3
L929 [18] = experiment: Selectivity index, ratio of IC50 for NQO1-deficient mouse L929 cells to IC50 for human OVCAR8 cells overexpressing NQO1; outline: as §3
OVCAR-8 [19] = experiment: Selectivity index, ratio of IC50 for NQO1-deficient human PBMC to IC50 for human OVCAR8 cells overexpressing NQO1; outline: as §1
[20] = Cytotoxicity against human OVCAR8 cells overexpressing NQO1 assessed as reduction in cell viability after 72 hrs by MTT assay; format: functional, cell-based; details: OVCAR-8, 72 h; outline: as §2
L929 [21] = experiment: Selectivity index, ratio of IC50 for NQO1-deficient mouse L929 cells to IC50 for human PC3 cells overexpressing NQO1; outline: as §3
PC-3 = experiment: Selectivity index, ratio of IC50 for NQO1-deficient human PBMC to IC50 for human PC3 cells overexpressing NQO1; outline: as §3
SF-295 [22] = experiment: Selectivity index, ratio of IC50 for NQO1-deficient human PBMC to IC50 for human SF295 cells overexpressing NQO1; outline: as §3
OVCAR-8 [23] = experiment: Selectivity index, ratio of IC50 for NQO1-deficient chinese hamster V79 cells to IC50 for human OVCAR8 cells overexpressing NQO1; outline: as §1
V79 [24] = experiment: Selectivity index, ratio of IC50 for NQO1-deficient chinese hamster V79 cells to IC50 for human PC3 cells overexpressing NQO1; outline: as §3
HCT-116 [25] = experiment: Selectivity index, ratio of IC50 for NQO1-deficient human PBMC to IC50 for human HCT116 cells expressing NQO1; outline: as §1

## O=C1C(Br)=C(NCc2cn(C[Se]c3ccccc3)nn2)C(=O)c2ccccc21
HCT-116 [1]
  Ratio IC50: 1.8
[2]
  pIC50: 5.78
[3]
  pIC50: 5.79
[4]
  pIC50: 5.64
L929 [5]
  Ratio IC50: 2.3
[6]
  pIC50: 5.41
HL-60 [7]
  Ratio IC50: 3.4
[8]
  pIC50: 5.95
[9]
  pIC50: 5.52
SF-295 [10]
  Ratio IC50: 1.8
Mus musculus
  pIC50: 5.48
L929 [11]
  Ratio IC50: 2.9
[12]
  Ratio IC50: 2.6
[13]
  pIC50: 5.84
HCT-116 [14]
  Ratio IC50: 1.9
V79 [15]
  Ratio IC50: 2.1
L929 [16]
  Ratio IC50: 2
HL-60 [17]
  Ratio IC50: 2.7

## O=C1C(=O)c2ccccc2C2=C1CC(Cn1cc(C[Se]c3ccccc3)nn1)O2 (stereo unspecified)
[3]
  pIC50: 6.66
L929 [18]
  Ratio IC50: 8.8
[4]
  pIC50: 6.62
L929 [5]
  Ratio IC50: 2.1
OVCAR-8 [19]
  Ratio IC50: 18.7
[6]
  pIC50: 5.88
[20]
  pIC50: 7.15
HL-60 [7]
  Ratio IC50: 10
[8]
  pIC50: 6.89
[9]
  pIC50: 6.36
L929 [21]
  Ratio IC50: 2.5
SF-295 [10]
  Ratio IC50: 2
PC-3
  Ratio IC50: 5.4
SF-295 [22]
  Ratio IC50: 5.9
Mus musculus
  pIC50: 6.21
L929 [11]
  Ratio IC50: 4.7
[12]
  Ratio IC50: 4.5
OVCAR-8 [23]
  Ratio IC50: 6.2
[13]
  pIC50: 6.54
V79 [24]
  Ratio IC50: 1.8
V79 [15]
  Ratio IC50: 1.5
L929 [16]
  Ratio IC50: 2.8
HL-60 [17]
  Ratio IC50: 3.3

## O=C1C=C(NCc2cn(C[Se]c3ccccc3)nn2)C(=O)c2ccccc21
HCT-116 [1]
  Ratio IC50: 2.3
HCT-116 [25]
  Ratio IC50: 2.7
[2]
  pIC50: 5.76
[3]
  pIC50: 6.01
[4]
  pIC50: 5.68
[6]
  pIC50: 5.32
[20]
  pIC50: 5.72
HL-60 [7]
  Ratio IC50: 4.2
[8]
  pIC50: 5.95
[9]
  pIC50: 5.40
SF-295 [10]
  Ratio IC50: 4.1
SF-295 [22]
  Ratio IC50: 4.8
Mus musculus
  pIC50: 5.42
L929 [11]
  Ratio IC50: 3.3
[13]
  pIC50: 5.51
HCT-116 [14]
  Ratio IC50: 2.2
L929 [16]
  Ratio IC50: 3.9
HL-60 [17]
  Ratio IC50: 3.5

## C#Cc1cccc(NC2C3=C(OC2(C)C)c2ccccc2C(=O)C3=O)c1 (stereo unspecified)
HCT-116 [1]
  Ratio IC50: 1.45
HCT-116 [25]
  Ratio IC50: 1.89
[2]
  pIC50: 5.83
[3]
  pIC50: 5.59
[4]
  pIC50: 5.73
[6]
  pIC50: 5.55
[20]
  pIC50: 5.60
HL-60 [7]
  Ratio IC50: 10.7
[8]
  pIC50: 6.59
[9]
  pIC50: 5.67
L929 [21]
  Ratio IC50: 1.3
PC-3
  Ratio IC50: 1.5
Mus musculus
  pIC50: 5.60
L929 [11]
  Ratio IC50: 9.6
[13]
  pIC50: 5.69
HCT-116 [14]
  Ratio IC50: 1.68
V79 [24]
  Ratio IC50: 1.1
HL-60 [17]
  Ratio IC50: 8.3

## [N-]=[N+]=NCC1CC2=C(O1)c1ccccc1C(=O)C2=O (stereo unspecified)
HCT-116 [1]
  Ratio IC50: 1.3
HCT-116 [25]
  Ratio IC50: 2.8
[2]
  pIC50: 6.20
[3]
  pIC50: 6.41
L929 [18]
  Ratio IC50: 3
[4]
  pIC50: 6.29
L929 [5]
  Ratio IC50: 2.7
OVCAR-8 [19]
  Ratio IC50: 5.1
[6]
  pIC50: 5.74
[20]
  pIC50: 6.46
[8]
  pIC50: 6.09
[9]
  pIC50: 6.09
L929 [21]
  Ratio IC50: 2
PC-3
  Ratio IC50: 3.5
SF-295 [22]
  Ratio IC50: 4.6
Mus musculus
  pIC50: 5.97
L929 [11]
  Ratio IC50: 1.2
[12]
  Ratio IC50: 4.6
OVCAR-8 [23]
  Ratio IC50: 2.3
[13]
  pIC50: 6.41
V79 [24]
  Ratio IC50: 1.6
V79 [15]
  Ratio IC50: 2.1
L929 [16]
  Ratio IC50: 2.7
HL-60 [17]
  Ratio IC50: 1

## CC1(C)OC2=C(C(=O)C(=O)c3ccccc32)[C@@H](n2cc(C[Se]c3ccccc3)nn2)[C@@H]1Br
HCT-116 [1]
  Ratio IC50: 1.9
[2]
  pIC50: 5.95
[3]
  pIC50: 5.82
L929 [18]
  Ratio IC50: 1.8
[4]
  pIC50: 5.72
L929 [5]
  Ratio IC50: 1.3
OVCAR-8 [19]
  Ratio IC50: 2
[20]
  pIC50: 6.04
HL-60 [7]
  Ratio IC50: 1.5
[8]
  pIC50: 5.91
[9]
  pIC50: 5.66
L929 [21]
  Ratio IC50: 0.9
PC-3
  Ratio IC50: 0.9
SF-295 [22]
  Ratio IC50: 1.2
Mus musculus
  pIC50: 5.76
L929 [11]
  Ratio IC50: 1.4
OVCAR-8 [23]
  Ratio IC50: 2.3
[13]
  pIC50: 5.88
HCT-116 [14]
  Ratio IC50: 1.5
V79 [24]
  Ratio IC50: 1.1
V79 [15]
  Ratio IC50: 1.6
L929 [16]
  Ratio IC50: 1.1
HL-60 [17]
  Ratio IC50: 1.7

## O=C1C2=C(OC(Cn3cc(C[Se]c4ccccc4)nn3)C2)C(=O)c2ccccc21 (stereo unspecified)
[2]
  pIC50: 5.62
[3]
  pIC50: 6.01
L929 [18]
  Ratio IC50: 2.3
[4]
  pIC50: 5.85
L929 [5]
  Ratio IC50: 3.4
OVCAR-8 [19]
  Ratio IC50: 3
[6]
  pIC50: 5.55
[20]
  pIC50: 6.04
[8]
  pIC50: 6.09
[9]
  pIC50: 5.69
L929 [21]
  Ratio IC50: 1.5
PC-3
  Ratio IC50: 2
SF-295 [22]
  Ratio IC50: 2.8
Mus musculus
  pIC50: 5.67
L929 [11]
  Ratio IC50: 2.6
[12]
  Ratio IC50: 4.5
OVCAR-8 [23]
  Ratio IC50: 2.2
[13]
  pIC50: 6.21
V79 [24]
  Ratio IC50: 1.4
V79 [15]
  Ratio IC50: 3.2
L929 [16]
  Ratio IC50: 2.1
HL-60 [17]
  Ratio IC50: 2.4
